Results: article PMC9727797 (Molecular Biology of the Cell, 2022)

What was measured:
[1] = molecular target: T1, KIF15-N700 (Homo sapiens, UniProt Q9NS87); assay: Microtubule gliding assay; assay type: biochemical; conditions: 25 µM, singlicate
T1 sequence (Q9NS87 1-700 limits assumed): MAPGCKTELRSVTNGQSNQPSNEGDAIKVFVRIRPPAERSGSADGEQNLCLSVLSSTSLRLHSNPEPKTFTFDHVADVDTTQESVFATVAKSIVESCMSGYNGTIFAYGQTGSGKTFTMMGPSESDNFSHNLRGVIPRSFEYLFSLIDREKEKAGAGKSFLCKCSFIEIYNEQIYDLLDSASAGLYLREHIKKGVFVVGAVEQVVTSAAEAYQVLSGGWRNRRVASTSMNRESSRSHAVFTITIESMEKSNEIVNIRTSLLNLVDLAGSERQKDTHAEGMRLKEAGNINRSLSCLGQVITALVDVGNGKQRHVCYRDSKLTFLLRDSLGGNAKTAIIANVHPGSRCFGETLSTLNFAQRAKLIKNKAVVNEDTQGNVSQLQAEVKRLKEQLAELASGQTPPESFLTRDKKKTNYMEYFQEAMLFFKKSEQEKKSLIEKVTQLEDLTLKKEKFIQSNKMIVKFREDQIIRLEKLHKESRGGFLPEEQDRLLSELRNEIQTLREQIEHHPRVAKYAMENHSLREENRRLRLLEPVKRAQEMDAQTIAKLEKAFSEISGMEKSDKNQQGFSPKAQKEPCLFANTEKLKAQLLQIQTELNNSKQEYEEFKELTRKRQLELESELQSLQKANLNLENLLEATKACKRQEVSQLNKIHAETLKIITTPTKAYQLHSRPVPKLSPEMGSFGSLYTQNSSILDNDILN
Method in brief: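 His6-KIF15-N700 was expressed in High Five insect cells, then purified by Ni-NTA and Superdex 200 gel filtration. Microtubule gliding was imaged every 5 s for 1 min at 100×. Velocity was taken as distance travelled in 1 min, from ≥15 microtubules at each of three slide locations (n ≥ 50 per slide). Concentration-response curves used eight concentrations from 10 nM up to 30 or 100 µM, in triplicate. Single-point derivative tests used 25 µM.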

[2] = system: TP53–/– RPE-1 cells; assay: STLC selection; assay type: cell-based, human; conditions: 24 d; 10 μM STLC; some cells acquired resistance and formed colonies
[3] = system: RPE-1 cells; assay: Live cell imaging of metaphase duration; assay type: cell-based, human; conditions: Munesib-1 50 µM, Fift-IN and GW108X 25 µM
[4] = system: KIRC-1 cells; assay: Preanaphase spindle monopolarity, KIRC-1 cells; assay type: cell-based, human; conditions: 25 µM
Method in brief: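 TP53–/– RPE-1 and KIRC-1 cells were grown in DMEM with 10% FBS, penicillin and streptomycin; KIRC-1 medium also contained 10 μM STLC. Cells on coverslips were treated overnight with increasing test-compound concentrations or DMSO. They were then methanol-fixed and stained for KIF15, tubulin and DNA. Preanaphase spindles were scored monopolar or bipolar, in triplicate with n = 100 per replicate (± SEM).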

CSc1ncc2c(n1)-c1ccc(CO)cc1N(C)S2(=O)=O [M-206, 8-(hydroxymethyl)-6-methyl-2-(methylthio)-6H-benzo[c]pyrimido[4,5-e][1,2]thiazine 5,5-dioxide]
% inhibition of KIF15 microtubule gliding activity [1]: blocked KIF15 activity as effectively as Munesib-1

N[C@@H](CSC(c1ccccc1)(c1ccccc1)c1ccccc1)C(=O)O [STLC, S-trityl-L-cysteine]
cell killing by STLC alone [2]: killed the majority

O=C1Nc2ccc(C(=O)c3ccco3)cc2/C1=C/c1cc(Cl)c(O)c(Cl)c1 [GW108X, reference compound]
metaphase duration (metaphase plate formation until anaphase onset) [3]: significant increase in metaphase duration

CSc1ncc2c(n1)-c1ccc(C(=O)O)cc1N(C)S2(=O)=O [M-201, 6-methyl-2-(methylthio)-6H-benzo[c]pyrimido[4,5-e][1,2]thiazine-8-carboxylic acid 5,5-dioxide]
% inhibition of KIF15 microtubule gliding activity [1]: blocked KIF15 activity as effectively as Munesib-1

CSc1ncc2c(n1)-c1ccc(C(=O)N3CCNCC3)cc1N(C)S2(=O)=O [M-205, (6-methyl-2-(methylthio)-5,5-dioxido-6H-benzo[c]pyrimido[4,5-e][1,2]thiazin-8-yl)(piperazin-1-yl)methanone]
monopolarity index compared with the parent compound [4]: substantially increased the monopolarity index
